Assay results published in PMC5914179 (Advanced functional materials, 2016).

Experiments:
thrombin = thrombin (Homo sapiens, UniProt P00734); experiment: Sensor cleavage during CaCl2-activated clotting of human plasma/serum; format: biochemical; details: control human plasma + CaCl2, PEG-T1Q sensor
recombinant human MMP9 = recombinant human MMP9 (Homo sapiens, UniProt P14780); experiment: In vitro cleavage assay; format: biochemical; details: inhibitor 5 μM final, ~100 nM MMP9, PEG-M1Q 1 μM by peptide
Procedure, shortened: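 Quenched fluorogenic PEG-peptide substrate at 1 × 10^-6 M by peptide, incubated with recombinant human MMP9 (≈100 × 10^-9 M working concentration), with or without MMP inhibitor. Fluorescence dequenching monitored over time on a microplate reader.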

Chain of recombinant human MMP9 (P14780 94-707): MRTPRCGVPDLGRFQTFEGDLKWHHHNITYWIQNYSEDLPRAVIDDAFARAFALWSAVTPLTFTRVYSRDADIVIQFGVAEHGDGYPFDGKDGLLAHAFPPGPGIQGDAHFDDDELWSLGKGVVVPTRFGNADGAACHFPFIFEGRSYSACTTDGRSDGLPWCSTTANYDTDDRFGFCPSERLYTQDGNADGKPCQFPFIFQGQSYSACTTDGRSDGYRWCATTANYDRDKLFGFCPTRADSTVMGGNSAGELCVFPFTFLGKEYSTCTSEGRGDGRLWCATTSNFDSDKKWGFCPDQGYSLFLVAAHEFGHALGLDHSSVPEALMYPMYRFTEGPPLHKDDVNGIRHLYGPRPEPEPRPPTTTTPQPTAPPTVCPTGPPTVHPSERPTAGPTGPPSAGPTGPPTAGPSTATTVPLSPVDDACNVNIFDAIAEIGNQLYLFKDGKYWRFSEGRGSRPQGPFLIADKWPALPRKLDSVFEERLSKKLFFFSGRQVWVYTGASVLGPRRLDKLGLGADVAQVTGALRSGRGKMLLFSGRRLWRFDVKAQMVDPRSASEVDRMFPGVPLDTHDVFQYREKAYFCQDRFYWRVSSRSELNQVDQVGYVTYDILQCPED

SMILES	effect of thrombin inhibitor on CaCl2-induced fluorescence increase of PEG-T1Q (thrombin)	effect of MMP inhibitor on MMP9 proteolysis of PEG-M1Q (recombinant human MMP9)
CC1CNc2c(cccc2S(=O)(=O)N[C@@H](CCCNC(=N)N)C(=O)N2CC[C@@H](C)C[C@@H]2C(=O)O)C1 (some centres unmarked) [Argatroban]	eliminated the fluorescence increase	–
CNC(=O)[C@@H](NC(=O)[C@H](CC(C)C)[C@H](O)C(=O)NO)C(C)(C)C [Marimastat]	–	abrogated
